Experimental data taken from ChEMBL document CHEMBL4196130, “3-(2-Carboxyethyl)indole-2-carboxylic Acid Derivatives: Structural Requirements and Properties of Potent Agonists of the Orphan G Protein-Coupled Receptor GPR17” (J Med Chem, 2018).
Calls of active or inactive are those of the source. No cut-off for these calls is given here.

Experiments:
[1] = target: Uracil nucleotide/cysteinyl leukotriene receptor (Rattus norvegicus) (UniProt Q09QM4); assay: Agonist activity at rat GPR17 expressed in HEK293 cells assessed as induction of intracellular calcium mobilization at 10 uM by calcium 5-dye based assay relative to MDL 29,951; assay type: functional, cell-based
[2] = target: T1, Uracil nucleotide/cysteinyl leukotriene receptor (Homo sapiens, UniProt Q13304); assay: Agonist activity at human GPR17 expressed in human 1321N1 cells assessed as induction of calcium mobilization after 1 hr by Oregon Green BAPTA-1/AM dye-based fluorescence assay relative to MDL 29,951; assay type: functional, cell-based
Procedure, shortened: (§1)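 Stably transfected 1321N1 astrocytoma cells were trypsin/EDTA-harvested, held 45 min at 37°C, then loaded 1 h at 25°C in KRH buffer pH 7.4 with 3 µM Oregon Green BAPTA-1/AM and 1% Pluronic F127, washed, and plated at ~16,000 cells/well. Fluorescence was read at 520 nm for 30 s after compound injection. Efficacy was expressed relative to the maximum given by 10 µM MDL 29,951. EC50 came from concentration-response curves, run for compounds exceeding 50% stimulation at 10 µM. At least three independent experiments, each in duplicate.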

[3] = target: T1, Uracil nucleotide/cysteinyl leukotriene receptor; assay: Agonist activity at human GPR17 expressed in human 1321N1 cells assessed as induction of calcium mobilization after 1 hr by Oregon Green BAPTA-1/AM dye-based fluorescence assay; assay type: functional, cell-based; procedure, shortened: as §1
[4] = target: P2Y purinoceptor 2 (Homo sapiens, UniProt P41231); assay: Agonist activity at human P2Y2 receptor transfected in human 1321N1 cells assessed as induction of calcium mobilization after 30 mins in presence of UTP by fluo-4 dye based assay; assay type: functional, cell-based
Procedure, shortened: (§2)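 Calcium mobilization was measured in 1321N1 astrocytoma cells stably transfected with human P2Y1, P2Y2, P2Y4 or P2Y6 receptors, read on a Flexstation III microplate reader.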

[5] = target: Uracil nucleotide/cysteinyl leukotriene receptor (Rattus norvegicus, UniProt Q09QM4); assay: Agonist activity at rat GPR17 expressed in HEK293 cells assessed as induction of intracellular calcium mobilization by calcium 5-dye based assay; assay type: functional, cell-based
Procedure, shortened: (§3)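 HEK293 cells expressing rat or mouse GPR17 were seeded at 60,000 cells/well on poly-D-lysine plates and loaded 40 min with Calcium 5 indicator dye. Calcium signals were read on a plate reader. EC50 was obtained by nonlinear regression of concentration-response data. Means ± SEM from 3 independent experiments.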

[6] = target: P2Y purinoceptor 1 (Homo sapiens) (UniProt P47900); assay: Agonist activity at human P2Y1 receptor transfected in human 1321N1 cells assessed as induction of calcium mobilization after 30 mins in presence of ADP by fluo-4 dye based assay; assay type: functional, cell-based; procedure, shortened: as §2
[7] = target: Uracil nucleotide/cysteinyl leukotriene receptor (Mus musculus) (UniProt Q6NS65); assay: Agonist activity at mouse GPR17 expressed in HEK293 cells assessed as induction of intracellular calcium mobilization at 10 uM by calcium 5-dye based assay relative to MDL 29,951; assay type: functional, cell-based
[8] = target: T1, Uracil nucleotide/cysteinyl leukotriene receptor; assay: Displacement of [3H]PSB-12150 from human GPR17 expressed in CHO cell membranes after 60 mins by liquid scintillation counting
Procedure, shortened: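 Membranes from CHO cells stably expressing human GPR17 were incubated 60 min at 25°C with 25 nM [3H]PSB-12150 (17 Ci/mmol), 10 mM MgCl2 and increasing test compound concentrations. Bound radioligand was separated by GF/B filtration and counted by liquid scintillation. Nonspecific binding was defined with 100 µM unlabeled PSB-12150. Ki came from the Cheng-Prusoff equation with KD 1190 nM. Three independent experiments in duplicate.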

[9] = target: T2, P2Y purinoceptor 14 (Homo sapiens) (UniProt Q15391); assay: Agonist activity at human P2Y14 receptor transfected in CHO cells assessed as induction of beta-arrestin translocation; assay type: functional, cell-based
T2 sequence (whole entry): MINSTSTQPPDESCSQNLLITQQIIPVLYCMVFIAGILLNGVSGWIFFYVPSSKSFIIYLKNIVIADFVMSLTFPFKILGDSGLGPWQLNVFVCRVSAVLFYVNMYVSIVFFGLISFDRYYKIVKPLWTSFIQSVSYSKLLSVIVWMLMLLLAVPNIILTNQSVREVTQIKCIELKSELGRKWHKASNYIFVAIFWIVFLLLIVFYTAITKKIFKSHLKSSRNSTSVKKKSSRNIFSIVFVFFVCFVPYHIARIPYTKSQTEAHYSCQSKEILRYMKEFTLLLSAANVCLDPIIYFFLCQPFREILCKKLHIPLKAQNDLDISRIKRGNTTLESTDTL
Procedure, shortened: (§4)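 β-Arrestin translocation assays were run in CHO cells stably transfected with human P2Y12 or P2Y14 receptors.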

[10] = target: Uracil nucleotide/cysteinyl leukotriene receptor (Mus musculus, UniProt Q6NS65); assay: Agonist activity at mouse GPR17 expressed in HEK293 cells assessed as induction of intracellular calcium mobilization by calcium 5-dye based assay; assay type: functional, cell-based; procedure, shortened: as §3
[11] = target: P2Y purinoceptor 4 (Homo sapiens) (UniProt P51582); assay: Agonist activity at human P2Y4 receptor transfected in human 1321N1 cells assessed as induction of calcium mobilization after 30 mins in presence of UTP by fluo-4 dye based assay; assay type: functional, cell-based; procedure, shortened: as §2
[12] = Selectivity ratio of EC50 for rat GPR17 expressed in HEK293 cells to EC50 for human GPR17 expressed in human 1321N1 cells; assay type: cell-based
[13] = Selectivity ratio of EC50 for mouse GPR17 expressed in HEK293 cells to EC50 for human GPR17 expressed in human 1321N1 cells; assay type: cell-based
[14] = target: P2Y purinoceptor 12 (Homo sapiens) (UniProt Q9H244); assay: Agonist activity at human P2Y12 receptor transfected in CHO cells assessed as induction of beta-arrestin translocation; assay type: functional, cell-based; procedure, shortened: as §4
[15] = target: P2Y purinoceptor 6 (Homo sapiens) (UniProt Q15077); assay: Agonist activity at human P2Y6 receptor transfected in human 1321N1 cells assessed as induction of calcium mobilization after 30 mins in presence of UDP by fluo-4 dye based assay; assay type: functional, cell-based; procedure, shortened: as §2
[16] = target: T1, Uracil nucleotide/cysteinyl leukotriene receptor; assay: Agonist activity at human GPR17 expressed in human 1321N1 cells assessed as induction of calcium mobilization at >30 uM after 1 hr by Oregon Green BAPTA-1/AM dye-based fluorescence assay relative to control; assay type: functional, cell-based
[17] = target: Glutamate NMDA receptor; assay: Displacement of [3H]CCP from NMDA receptor glutamate binding site in rat cortical and hippocampal membranes
[18] = species on record: Homo sapiens; assay: Selectivity ratio of EC50 for human P2Y2 receptor transfected in human 1321N1 cells to EC50 for human GPR17 expressed in human 1321N1 cells; assay type: cell-based
[19] = target: T1, Uracil nucleotide/cysteinyl leukotriene receptor; assay: Agonist activity at human GPR17 expressed in human 1321N1 cells assessed as induction of calcium mobilization at 30 uM after 1 hr by Oregon Green BAPTA-1/AM dye-based fluorescence assay relative to control; assay type: functional, cell-based
[20] = target: T1, Uracil nucleotide/cysteinyl leukotriene receptor; assay: Agonist activity at human GPR17 expressed in human 1321N1 cells assessed as induction of calcium mobilization at >10 uM after 1 hr by Oregon Green BAPTA-1/AM dye-based fluorescence assay relative to control; assay type: functional, cell-based
[21] = target: T1, Uracil nucleotide/cysteinyl leukotriene receptor; assay: Agonist activity at human GPR17 expressed in human 1321N1 cells assessed as induction of calcium mobilization at >=10 uM after 1 hr by Oregon Green BAPTA-1/AM dye-based fluorescence assay relative to control; assay type: functional, cell-based

T1 sequence (Q13304 whole entry): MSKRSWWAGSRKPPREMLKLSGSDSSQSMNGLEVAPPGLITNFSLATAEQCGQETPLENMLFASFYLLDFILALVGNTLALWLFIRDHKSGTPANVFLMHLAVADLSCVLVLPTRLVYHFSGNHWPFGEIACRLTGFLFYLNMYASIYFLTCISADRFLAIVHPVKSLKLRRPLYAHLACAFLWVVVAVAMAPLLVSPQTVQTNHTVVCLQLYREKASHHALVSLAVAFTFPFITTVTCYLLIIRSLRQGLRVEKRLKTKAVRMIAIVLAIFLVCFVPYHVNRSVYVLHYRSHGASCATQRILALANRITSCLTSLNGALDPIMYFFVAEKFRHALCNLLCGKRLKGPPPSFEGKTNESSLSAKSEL
P2Y purinoceptor 12 (Homo sapiens), sequence (Q9H244 whole entry): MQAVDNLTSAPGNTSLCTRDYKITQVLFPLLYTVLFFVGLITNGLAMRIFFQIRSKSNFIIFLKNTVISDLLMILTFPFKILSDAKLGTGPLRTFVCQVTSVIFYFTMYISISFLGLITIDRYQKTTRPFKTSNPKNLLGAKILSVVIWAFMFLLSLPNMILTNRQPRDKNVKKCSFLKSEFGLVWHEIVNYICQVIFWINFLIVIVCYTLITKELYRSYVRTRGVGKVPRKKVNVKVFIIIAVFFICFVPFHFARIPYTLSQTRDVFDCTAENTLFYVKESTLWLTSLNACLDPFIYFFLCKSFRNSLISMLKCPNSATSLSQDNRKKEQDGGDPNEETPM
P2Y purinoceptor 4 (Homo sapiens), sequence (P51582 whole entry): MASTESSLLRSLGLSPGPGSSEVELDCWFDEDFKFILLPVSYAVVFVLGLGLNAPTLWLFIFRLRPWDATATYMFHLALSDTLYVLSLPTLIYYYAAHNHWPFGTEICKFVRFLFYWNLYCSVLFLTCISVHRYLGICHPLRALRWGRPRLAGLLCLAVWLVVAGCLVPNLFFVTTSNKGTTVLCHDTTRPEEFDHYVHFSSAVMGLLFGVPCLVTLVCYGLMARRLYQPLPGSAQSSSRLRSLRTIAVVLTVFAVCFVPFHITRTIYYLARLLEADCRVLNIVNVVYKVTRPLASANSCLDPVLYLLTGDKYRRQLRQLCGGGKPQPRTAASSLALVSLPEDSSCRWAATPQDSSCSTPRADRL
P2Y purinoceptor 6 (Homo sapiens), sequence (Q15077 whole entry): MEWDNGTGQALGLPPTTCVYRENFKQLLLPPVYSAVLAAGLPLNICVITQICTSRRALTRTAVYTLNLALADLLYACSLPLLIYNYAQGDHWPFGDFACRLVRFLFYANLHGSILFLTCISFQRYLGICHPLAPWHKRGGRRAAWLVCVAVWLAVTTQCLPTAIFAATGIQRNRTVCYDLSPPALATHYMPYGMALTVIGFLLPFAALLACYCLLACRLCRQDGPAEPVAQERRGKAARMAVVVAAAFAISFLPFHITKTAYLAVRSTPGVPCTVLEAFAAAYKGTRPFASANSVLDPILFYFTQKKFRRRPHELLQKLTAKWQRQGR
P2Y purinoceptor 2, sequence (P41231 whole entry): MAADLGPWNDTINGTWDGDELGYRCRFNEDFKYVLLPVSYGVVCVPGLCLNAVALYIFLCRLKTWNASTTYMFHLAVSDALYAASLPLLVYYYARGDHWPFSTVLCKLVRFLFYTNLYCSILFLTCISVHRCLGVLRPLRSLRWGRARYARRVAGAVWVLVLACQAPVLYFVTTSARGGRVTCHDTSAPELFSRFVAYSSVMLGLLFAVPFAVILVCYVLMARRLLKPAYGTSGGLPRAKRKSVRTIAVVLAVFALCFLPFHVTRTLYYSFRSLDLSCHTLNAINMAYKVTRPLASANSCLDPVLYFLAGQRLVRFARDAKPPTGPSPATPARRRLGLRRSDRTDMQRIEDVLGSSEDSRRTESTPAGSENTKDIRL
Uracil nucleotide/cysteinyl leukotriene receptor (Rattus norvegicus), sequence (Q09QM4 whole entry): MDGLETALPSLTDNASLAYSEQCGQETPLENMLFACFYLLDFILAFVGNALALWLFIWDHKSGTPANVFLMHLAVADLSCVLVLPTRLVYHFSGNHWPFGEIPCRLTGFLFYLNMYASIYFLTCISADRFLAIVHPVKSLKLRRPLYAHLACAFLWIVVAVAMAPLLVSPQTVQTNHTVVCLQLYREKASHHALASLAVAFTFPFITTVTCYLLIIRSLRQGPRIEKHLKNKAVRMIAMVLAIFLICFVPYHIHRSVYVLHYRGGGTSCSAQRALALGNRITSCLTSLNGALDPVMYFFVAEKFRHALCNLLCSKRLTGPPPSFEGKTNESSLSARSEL
Uracil nucleotide/cysteinyl leukotriene receptor (Rattus norvegicus, UniProt Q09QM4), sequence (Q09QM4 whole entry): as above
Uracil nucleotide/cysteinyl leukotriene receptor (Mus musculus, UniProt Q6NS65), sequence (Q6NS65 whole entry): as the sequence (Q09QM4 whole entry) above, with D2N, T6A, A15S, S270A counted along it
Uracil nucleotide/cysteinyl leukotriene receptor (Mus musculus), sequence (Q6NS65 whole entry): as the sequence (Q09QM4 whole entry) above, with D2N, T6A, A15S, S270A counted along it
P2Y purinoceptor 1 (Homo sapiens), sequence (P47900 whole entry): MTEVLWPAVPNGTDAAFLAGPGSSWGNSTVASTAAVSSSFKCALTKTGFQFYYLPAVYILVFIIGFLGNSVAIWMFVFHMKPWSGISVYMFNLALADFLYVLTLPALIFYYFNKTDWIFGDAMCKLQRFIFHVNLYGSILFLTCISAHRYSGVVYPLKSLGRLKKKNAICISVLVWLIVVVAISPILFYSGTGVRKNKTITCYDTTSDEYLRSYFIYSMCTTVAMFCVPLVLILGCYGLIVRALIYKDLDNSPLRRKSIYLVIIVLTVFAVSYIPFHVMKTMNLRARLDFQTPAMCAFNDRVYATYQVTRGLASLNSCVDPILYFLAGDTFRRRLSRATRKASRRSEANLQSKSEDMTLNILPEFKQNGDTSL

With `CCCCCCOc1ccc2c(CCC(=O)O)c(C(=O)O)[nH]c2c1` the Emax [1] was 53%, the Emax [2] was 62% and the EC50 [3] was 0.115 µM. The Activity [4] was “inactive”, the EC50 [5] was 5.31 µM and the Activity [6] was “inactive”. For the same molecule, the Emax [7] was 28%, the Ki [8] was 1.5 µM and the Activity [9] was “inactive”. For the same molecule, the EC50 [10] was 5.51 µM, the Activity [11] was “inactive” and the Ratio EC50 [12] was 34 to 48. The Ratio EC50 [13] was 34 to 48, the Activity [14] was “inactive” and the Activity [15] was “inactive”.
Molecule `O=C(O)CCc1c(C(=O)O)[nH]c2c(Cl)cccc12` has an Activity [16] of 5%, an IC50 [17] of over 1000 µM and an EC50 [3] of over 30 µM.
Molecule `CCCCCCOc1cc(Cl)c2c(CCC(=O)O)c(C(=O)O)[nH]c2c1` has an Emax [1] of 77%, an Emax [2] of 95% and an EC50 [3] of 0.067 µM. For the same molecule, the EC50 [4] was at least 50 µM, the EC50 [5] was 2.3 µM and the Activity [6] was “inactive”. It also gave a Ratio EC50 [18] of over 700, an Emax [7] of 59% and a Ki [8] of 13.1 µM. For the same molecule, the Activity [9] was “inactive”, the EC50 [10] was 3.03 µM and the Activity [11] was “inactive”. For the same molecule, the Ratio EC50 [12] was 34 to 48, the Ratio EC50 [13] was 34 to 48 and the Activity [14] was “inactive”. The Activity [15] was “inactive”.
Work on `O=C(O)CCc1c(C(=O)O)[nH]c2ccc(Cl)cc12` yielded an Activity [16] of 11%, an IC50 [17] of 35 µM and an EC50 [3] of over 30 µM.
Molecule `O=C(O)CCc1c(C(=O)O)[nH]c2cccc(Cl)c12` has an Activity [19] of 52% and an EC50 [3] of 30 µM.
Work on `CCCCCCOc1cc(Cl)cc2[nH]c(C(=O)O)c(CCC(=O)O)c12` yielded an Activity [20] of 40% and an EC50 [3] of over 10 µM.
Work on `O=C(O)CCc1c(C(=O)O)[nH]c2cccc(F)c12` yielded an Activity [21] of 44% and an EC50 [3] of at least 10 µM.
